In ChEMBL document CHEMBL1139257, “The absolute configuration plays an important role in muscarinic activity of BGT-A and its analogs” (Bioorg Med Chem, 2008):
The source made the active and inactive calls. The calls are words filed in the database; no cut-off is given here.

Assays:
Oryctolagus cuniculus [1] = species on record: Oryctolagus cuniculus; experiment: Myotic effect in rabbit assessed as change in pupil diameter under constant light at 0.02 M after 10 mins; type: functional
Method in brief: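 Twenty healthy rabbits (2.5–3.0 kg, either sex) were randomised into four groups of five. Left pupil diameter (mm) was read under constant light before and 10 min after 0.05 ml agent was dropped in; the right eye served as control reference. Significance by Student's t-test, P < 0.05.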

[2] = Displacement of [3H]NMS from mAChR in SD rat submandibulary gland by rapid filtration technique
Method in brief: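 Membranes from male SD rat (220–240 g) submandibulary glands, homogenised in ice-cold 0.32 M sucrose/50 mM Tris pH 7.4, spun at 1000g then 20,000g, at 4 °C. Membranes (0.1 mg protein) incubated at 37 °C with [3H]NMS and increasing compound concentrations in Tris buffer. Filtered through glass fibre, washed three times. Run in duplicate. IC50 by curve fit, Ki by Cheng–Prusoff.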

[3] = Agonist activity at guinea pig mAChR assessed as stimulation of carbachol-induced iris muscle contraction relative to carbachol; type: functional; conditions: Cavia porcellus
[4] = (§1) Agonist activity at guinea pig mAChR assessed as stimulation of carbachol-induced iris muscle contraction; type: functional, tissue-based, Cavia porcellus
Method in brief: (§2)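 Iris contraction assay: EC50 (agonist concentration giving half-maximal response) and log concentration–response slopes obtained by nonlinear sigmoidal dose–response logistic curve fitting. Data given as means SEM; significance by Student's t-test, P < 0.05.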

Cavia porcellus [5] = species on record: Cavia porcellus; experiment: as §1; type: functional, tissue-based; method in brief: as §2
[6] = (§3) Antagonist activity at guinea pig mAChR assessed as inhibition of carbachol-induced iris muscle contraction; type: functional, tissue-based, Cavia porcellus
Method in brief: (§4)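 pA2 values derived by Arunlakshana–Schild analysis of contraction responses; data as means SEM.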

Oryctolagus cuniculus [7] = species on record: Oryctolagus cuniculus; experiment: Mydriatic effect in rabbit assessed as change in pupil diameter under constant light at 0.02 M after 10 mins; type: functional
Method in brief: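 Rabbits (2.5–3.0 kg, either sex), randomised into groups of five. 0.05 ml agent dropped into left eye, right eye as control reference. Left pupil diameter (mm) read under constant light before and 10 min after dosing. Significance by Student's t-test, P < 0.05.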

Cavia porcellus [8] = species on record: Cavia porcellus; experiment: as §3; type: functional, tissue-based; method in brief: as §4

In the case of `CC(=O)O[C@@H]1CC2C[C@H](OS(=O)(=O)c3ccccc3)CC1N2C` (some centres undefined), the Activity (Oryctolagus cuniculus [1]) is reported as 4.7%.
Work on `CC(=O)O[C@H]1CC2C[C@@H](OS(=O)(=O)c3ccccc3)CC1N2C` (some centres undefined) yielded a Ki [2] of 0.04 µM, an Activity (Oryctolagus cuniculus [1]) of 44% and an Emax [3] of 87.1%. For the same compound, the pEC50 [4] was 6.06 and the Activity (Cavia porcellus [5]) was “Dose-dependent effect”.
`CC(=O)O[C@H]1CC2C[C@@H](OC(=O)c3ccc([N+](=O)[O-])cc3)CC1N2C` (some centres undefined) showed a pA2 [6] of 6.11, a Ki [2] of 3.7 µM and an Activity (Oryctolagus cuniculus [7]) of 35.1%.
With `C[N+](C)(C)CCOC(N)=O.[Cl-]` [CARBACHOL] the Emax [3] was 100% and the pEC50 [4] was 6.57.
With `CC(=O)O[C@@H]1CC2C[C@H](OC(=O)c3ccc([N+](=O)[O-])cc3)CC1N2C` (some centres undefined) the Activity (Cavia porcellus [8]) was “inactive”, the Ki [2] was 450 µM and the Activity (Oryctolagus cuniculus [7]) was 3.7%.
With `CC(=O)O[C@@H]1CC2C[C@H](OC(=O)c3ccc(Cl)cc3)CC1N2C` (some centres undefined) the Activity (Cavia porcellus [8]) was “inactive”, the Ki [2] was 73 µM and the Activity (Oryctolagus cuniculus [7]) was 3%.
With `CC(=O)O[C@H]1CC2C[C@@H](OC(=O)c3ccc(Cl)cc3)CC1N2C` (some centres undefined) the Ki [2] was 9 µM and the Activity (Oryctolagus cuniculus [7]) was 32.2%.
